This note sets out measurements from ChEMBL document CHEMBL1140077, “Lipid-lowering (hetero)aromatic tetrahydro-1,4-oxazine derivatives with antioxidant and squalene synthase inhibitory activity” (J Med Chem, 2008).

Molecules are shown by their SMILES. pIC50: −log10 of the molar value.

The target in one test is T1, Squalene synthase (Rattus norvegicus, UniProt Q02769).
T1 sequence (Q02769 whole entry): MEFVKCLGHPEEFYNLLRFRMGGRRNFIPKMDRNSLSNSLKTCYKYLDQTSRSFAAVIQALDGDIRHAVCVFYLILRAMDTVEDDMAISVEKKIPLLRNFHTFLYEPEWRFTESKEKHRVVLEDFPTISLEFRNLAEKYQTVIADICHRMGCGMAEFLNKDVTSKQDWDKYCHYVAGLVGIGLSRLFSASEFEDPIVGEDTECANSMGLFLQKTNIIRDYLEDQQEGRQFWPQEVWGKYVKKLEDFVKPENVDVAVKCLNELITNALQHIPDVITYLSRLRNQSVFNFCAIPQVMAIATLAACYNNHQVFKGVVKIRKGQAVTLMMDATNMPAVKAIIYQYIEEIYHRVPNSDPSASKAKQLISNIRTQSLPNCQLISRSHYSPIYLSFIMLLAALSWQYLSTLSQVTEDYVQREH
In words: Inhibition of squalene synthase in rat liver microsome measured by conversion of [3H]FPP to squalene. The test is classed as microsomes. An outline of the steps: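 Rat liver microsomes (18 µg protein/mL) in 50 mM phosphate pH 7.4 with 10 mM MgCl2, 0.5 mM NADPH, compound in ethanol; preincubated 10 min 37 °C, started with [3H]FPP (0.5 µM), 10 min 37 °C. Stopped with ethanolic KOH, 65 °C 30 min, petroleum ether extract counted by scintillation; triplicates, IC50 from mean.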

Test [1] has as its system Rattus norvegicus. In words: Decrease in total cholesterol level in Fischer 344 rat plasma at 56 umol/kg, ip after 24 hrs. The test is classed as functional. On the set-up: scale not given: the % may be the effect or the level left. Summed up:
(§1)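 Male Fischer-344 rats (180-220 g) made hyperlipidemic with Triton WR 1339 (200 mg/kg ip, aqueous); 1 h later compound (56 µmol/kg) in saline or saline alone given ip. Aortic blood taken at 24 h; plasma total cholesterol, LDL-C and triglycerides measured with kits in duplicate; mean of 8-10 rats per compound.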

Test [2] deals with Rattus norvegicus. In words: Decrease in LDL-cholesterol level in Fischer 344 rat plasma at 56 umol/kg, ip after 24 hrs. On the set-up: scale not given: the % may be the effect or the level left. Type of test: functional. An outline of the steps:
as §1

The test system of test [3] is Rattus norvegicus. In words: Decrease in triglyceride level in Fischer 344 rat plasma at 56 umol/kg, ip after 24 hrs. Type of test: functional. Set-up: scale not given: the % may be the effect or the level left. Summed up: as §1
For the next test, the system named is Liver microsomes. In words: Inhibition of lipid peroxidation in heat-inactivated rat liver microsomes after 45 mins. Type of test: functional, Microsome. An outline of the steps: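 Heat-inactivated liver microsomes from untreated rats (2.5 mg protein/mL) with 0.2 mM ascorbate in Tris-HCl/KCl (50/150 mM, pH 7.4), compound 10 µM-1 mM in DMSO; started with FeSO4 (10 µM), 37 °C 45 min. TBAR read at 535 vs 600 nm; duplicates; IC50 as mean concentration giving 50% inhibition of peroxidation.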

Turning to `CN1CCOC(O)(c2ccc(-c3ccc(Br)cc3)cc2)C1` (stereo not given), the pIC50 against Squalene synthase is 5.22; with Liver microsomes it was 3.66. The Activity in the test with Rattus norvegicus [1] is on record as 47%; in the test on Rattus norvegicus [2] it was 36%; in the test on Rattus norvegicus [3], 51%.
In the same order, the values of `OC1(c2ccc(-c3ccc(Br)cc3)cc2)CN2CCCCC2CO1` (stereo not given) are 5.52, 3.86, 17%, 6% and 17%.
For `CN1CC(O)(c2ccc(-c3nc4ccccc4s3)cc2)OC2CCCCC21` (stereo not given), in that order: 5.22, 3.69, 0%, 24% and 0%.
For `CN1CC(O)(c2ccc(-c3cccs3)cc2)OC2CCCCC21` (stereo not given), in that order: 5.00, 4.70, 45%, 46% and 47%.
Turning to `CN1CC(O)(c2ccc(-c3ccc(Br)cc3)cc2)OC2CCCCC21` (stereo not given), the negative logarithm of the IC50 (pIC50) at Squalene synthase was 5.40; in the test on Liver microsomes, 3.70. Besides, the Activity in the test on Rattus norvegicus [1] is on record as 23%; in the test on Rattus norvegicus [2] it was 53%; in the test with Rattus norvegicus [3] it was 7%.
Take `OC1(c2ccc(-c3ccccc3F)cc2)CN2CCCCC2CO1` (stereo not given): the figures for the pIC50 at Squalene synthase and in the test on Liver microsomes were 5.00 and 3.41, respectively. The Activity is 5% in the test with Rattus norvegicus [1], 11% in the test with Rattus norvegicus [2] and 15% in the test on Rattus norvegicus [3].
In the same order, the values of `CN1CC(O)(c2ccc(-c3ccc(Br)s3)cc2)OC2CCCCC21` (stereo not given) are 6.00, 3.80, 35%, 45% and 26%.
In the same order, the values of `CN1CCOC(O)(c2ccc(-c3ccc(F)cc3)cc2)C1` (stereo not given) are 4.64, 3.48, 23%, 36% and 18%.
In the same order, the values of `OC1(c2ccc(-c3ccc(Cl)cc3)cc2)CN2CCCCC2CO1` (stereo not given) are 4.82, 3.75, 44%, 35% and 52%.
For the compound `OC1(c2ccc(-c3ccc(Br)s3)cc2)CN2CCCCC2CO1` (stereo not given), the figures for the pIC50 against Squalene synthase and with Liver microsomes were 5.15 and 3.79, respectively. Besides, the Activity in the test on Rattus norvegicus [1] was determined as 36%; in the test on Rattus norvegicus [2], 35%; with Rattus norvegicus [3], 37%.
For `CN1CC(O)(c2ccc(-c3ccccc3)cc2)OC2CCCCC21` (stereo not given), in that order: 4.44, 3.35, 54%, 51% and 49%.
In the same order, the values of `OC1(c2ccc(-c3nc4ccccc4s3)cc2)CN2CCCCC2CO1` (stereo not given) are 5.30, 3.73, 55%, 41% and 46%.
In the same order, the values of `CN1CCOC(O)(c2ccc(-c3cccs3)cc2)C1` (stereo not given) are 5.30, 4.06, 48%, 61% and 38%.
On to `OC1(c2ccc(-c3ccc(F)cc3)cc2)CN2CCCCC2CO1` (stereo not given), for which the pIC50 against Squalene synthase is 5.00; in the test on Liver microsomes it was 3.79. The Activity in the test on Rattus norvegicus [1] was determined as 27%; with Rattus norvegicus [2], 11%; with Rattus norvegicus [3] it was 95%.
In the same order, the values of `CN1CCOC(O)(c2ccc(-c3nc4ccccc4s3)cc2)C1` (stereo not given) are 5.70, 3.95, 46%, 53% and 44%.
For the compound `CN1CC(O)(c2ccc(-c3ccccc3F)cc2)OC2CCCCC21` (stereo not given), the pIC50 on Squalene synthase was 4.38; with Liver microsomes it was 3.31. The Activity was found to be 18% in the test with Rattus norvegicus [1], 47% in the test with Rattus norvegicus [2] and 25% with Rattus norvegicus [3].
For `CN1CC(O)(c2ccc(-c3ccc(Cl)cc3)cc2)OC2CCCCC21` (stereo not given), in that order: 5.05, 3.74, 11%, 29% and 41%.
For `OC1(c2ccc(-c3cccs3)cc2)CN2CCCCC2CO1` (stereo not given), in that order: 5.15, 3.76, 43%, 46% and 29%.
For `CN1CCOC(O)(c2ccc(-c3ccccc3F)cc2)C1` (stereo not given), in that order: 4.40, 3.74, 67%, 82% and 64%.
On to `CN1CCOC(O)(c2ccc(-c3ccc(Br)s3)cc2)C1` (stereo not given), for which the pIC50 at Squalene synthase was 4.89; in the test on Liver microsomes, 4.29. Besides, the Activity in the test on Rattus norvegicus [1] is recorded as 43%; in the test on Rattus norvegicus [2], 26%; in the test on Rattus norvegicus [3] it was 35%.
As to `CN1CC(O)(c2ccc(-c3ccc(F)cc3)cc2)OC2CCCCC21` (stereo not given), the pIC50 was 4.55 against Squalene synthase and 3.38 in the test with Liver microsomes. The Activity was 41% in the test on Rattus norvegicus [1], 33% in the test on Rattus norvegicus [2] and 94% in the test with Rattus norvegicus [3].
Regarding `CN1CCOC(O)(c2ccc(-c3ccc(Cl)cc3)cc2)C1` (stereo not given), the pIC50 against Squalene synthase is 5.05; in the test on Liver microsomes, 3.95. In addition, the results for the Activity with Rattus norvegicus [1], in the test with Rattus norvegicus [2] and with Rattus norvegicus [3] were 63%, 57% and 70%, respectively.
